Here are results for three compounds from ChEMBL document CHEMBL5316280, “Development of N-(1-Adamantyl)benzamides as Novel Anti-Inflammatory Multitarget Agents Acting as Dual Modulators of the Cannabinoid CB2 Receptor and Fatty Acid Amide Hydrolase” (J Med Chem, 2023).

Assay [1] relates to THP-1. Description: Antiinflammatory activity in human THP-1 macrophages assessed as increase in IL-4 level incubated for 24 hrs in presence of […] by ELISA based qRT-PCR analysis. Type of assay: functional, cell-based. The method, boiled down: (§1)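 THP-1 cells were seeded at 1 x 10⁵ cells/ml for 48 h. For macrophages, cells were differentiated with 0.01 µM PMA for 48 h; monocytes received no PMA. Cells were then given 24 h with or without 10 µg/ml LPS, plus ligands alone or with the CB2R inverse agonist JTE907 (10 µM). Cytokines were measured in 5 µL supernatant (from 1 x 10⁴ cells) by ProQuantum immunoassay, read as pg/ml from kit titration curves; n=3.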
(ELISA stands for enzyme-linked immunosorbent assay.)

For assay [2], the target named is T1, Fatty-acid amide hydrolase 1 (Homo sapiens, UniProt O00519).
T1 sequence (O00519 whole entry): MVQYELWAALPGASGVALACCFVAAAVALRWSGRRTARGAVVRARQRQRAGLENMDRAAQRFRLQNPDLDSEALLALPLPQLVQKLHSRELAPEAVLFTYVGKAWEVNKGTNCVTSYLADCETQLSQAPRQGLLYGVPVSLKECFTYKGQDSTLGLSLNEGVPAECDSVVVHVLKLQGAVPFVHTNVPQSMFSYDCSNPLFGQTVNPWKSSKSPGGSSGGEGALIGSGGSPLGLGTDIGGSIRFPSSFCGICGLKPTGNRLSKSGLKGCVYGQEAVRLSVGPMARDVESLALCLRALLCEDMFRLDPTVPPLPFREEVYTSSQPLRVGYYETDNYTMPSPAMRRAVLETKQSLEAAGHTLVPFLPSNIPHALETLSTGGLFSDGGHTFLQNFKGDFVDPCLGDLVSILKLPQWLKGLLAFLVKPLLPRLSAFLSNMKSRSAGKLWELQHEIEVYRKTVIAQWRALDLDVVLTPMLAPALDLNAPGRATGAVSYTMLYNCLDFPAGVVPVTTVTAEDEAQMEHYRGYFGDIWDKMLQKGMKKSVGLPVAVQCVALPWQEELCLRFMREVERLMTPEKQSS
Description: Inhibition of recombinant human FAAH using AMC-AA as substrate preincubated for 10 mins followed by substrate addition measured after 2 hrs by fluorometric assay. A digest of the protocol: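 Human recombinant FAAH preincubated with inhibitor at various concentrations in Tris-HCl 125 mM, Na₂EDTA 1 mM, pH 9.0, 10 min at room temperature with shaking. AMC-AA substrate then added (1 µM final); fluorescence read every 30 s for 2 h at 37 °C (ex 340/em 450 nm). Percent inhibition from no-inhibitor controls and no-enzyme blanks; IC50 from at least three independent runs in triplicate.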

Another assay deals with Cannabinoid receptor 2 (Homo sapiens, UniProt P34972). Briefly: Displacement of [3H]CP55940 from recombinant human CB2 receptor expressed in HEK293 cell membrane incubated for 90 mins by beta scintillation counter method. Type of assay: cell membranes. A digest of the protocol:
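HEK293 membranes stably expressing human CB2 (50 µg protein/well) competed with 0.2 nM [3H]-CP55,940 (final) against test compound at 10⁻¹²–10⁻⁵ M in Tris-HCl 50 mM, EGTA 2.5 mM, MgCl₂ 5 mM, 0.1% fatty-acid-free BSA, pH 7.4; 90 min at 30 °C. Nonspecific binding defined with 10 µM GW405833.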
Background: Displacement assays read how much labelled ligand stays bound in the presence of the test substance.

For assay [3], the system named is THP-1. Description: Antiinflammatory activity in human THP-1 monocytes assessed as decrease in TNFalpha level incubated for 24 hrs in presence of […] by ELISA based qRT-PCR analysis. The format is functional, cell-based. A digest of the protocol: as §1
Assay [4] has as its system THP-1. Briefly: Antiinflammatory activity in human THP-1 monocytes assessed as decrease in IFNgamma level incubated for 24 hrs by ELISA based qRT-PCR analysis. Type of assay: functional, cell-based. A digest of the protocol: as §1
The test system of assay [5] is THP-1. Briefly: Antiinflammatory activity in human THP-1 macrophages assessed as decrease in TNFalpha level incubated for 24 hrs by ELISA based qRT-PCR analysis. Type of assay: functional, cell-based. A digest of the protocol:
as §1

Another assay deals with Cannabinoid receptor 1 (Homo sapiens, UniProt P21554). Briefly: Agonist activity at human CB1 receptor in CHO cells incubated for 15 mins by plate reader analysis.
Sequence of Cannabinoid receptor 1 (P21554 whole entry): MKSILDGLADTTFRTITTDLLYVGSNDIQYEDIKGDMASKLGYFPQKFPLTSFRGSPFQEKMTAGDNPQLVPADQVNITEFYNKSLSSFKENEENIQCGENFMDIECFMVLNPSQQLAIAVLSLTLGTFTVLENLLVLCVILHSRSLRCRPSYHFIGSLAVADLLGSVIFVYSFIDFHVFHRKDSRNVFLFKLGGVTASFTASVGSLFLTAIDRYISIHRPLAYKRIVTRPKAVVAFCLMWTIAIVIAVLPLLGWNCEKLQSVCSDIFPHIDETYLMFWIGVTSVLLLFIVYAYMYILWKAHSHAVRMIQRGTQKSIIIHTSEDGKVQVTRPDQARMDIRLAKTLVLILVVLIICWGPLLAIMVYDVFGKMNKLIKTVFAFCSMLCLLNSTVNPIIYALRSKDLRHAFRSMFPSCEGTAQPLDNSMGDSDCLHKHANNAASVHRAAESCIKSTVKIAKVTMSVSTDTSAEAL
In assay [6] the test system is THP-1. Description: Antiinflammatory activity in LPS-activated human THP-1 macrophages assessed as increase in IL-10 level incubated for 24 hrs by ELISA based qRT-PCR analysis. The format is functional, cell-based. The method, boiled down: as §1
Assay [7] relates to THP-1. Description: Antiinflammatory activity in LPS-activated human THP-1 macrophages assessed as increase in IL-4 level incubated for 24 hrs by ELISA based qRT-PCR analysis. The format is functional, cell-based. The method, boiled down: as §1
In assay [8] the test system is THP-1. Briefly: Antiinflammatory activity in LPS-activated human THP-1 monocytes assessed as decrease in IL-6 level incubated for 24 hrs by ELISA based qRT-PCR analysis. The format is functional, cell-based. A digest of the protocol:
as §1

Calls of active or inactive are those of the source. The calls are words filed in the database; no cut-off is given here.

Sequence of Cannabinoid receptor 2 (P34972 whole entry): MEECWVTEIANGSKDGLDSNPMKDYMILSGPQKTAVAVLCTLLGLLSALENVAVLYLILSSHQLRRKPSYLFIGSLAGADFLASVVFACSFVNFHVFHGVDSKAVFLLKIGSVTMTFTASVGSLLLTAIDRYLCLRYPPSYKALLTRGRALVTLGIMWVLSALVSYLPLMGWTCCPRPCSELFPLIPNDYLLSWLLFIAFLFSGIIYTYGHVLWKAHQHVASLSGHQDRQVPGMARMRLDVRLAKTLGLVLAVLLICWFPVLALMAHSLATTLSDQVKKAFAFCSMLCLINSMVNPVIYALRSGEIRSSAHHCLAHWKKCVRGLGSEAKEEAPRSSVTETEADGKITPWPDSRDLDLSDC

In general, IC50 refers to the concentration needed to halve the response being measured. One may read the Ki as the equilibrium dissociation constant of an inhibitor or competing ligand from its target. What is called EC50 is the concentration giving half of the maximal effect. High values mean a less potent agent, low ones a more potent agent. Regarding `CCCCCOc1ccccc1C(=O)NC12CC3CC(CC(C3)C1)C2`, the outcome with THP-1 [1] and in the assay on THP-1 [3] was inactive. In addition, the IC50 in [2] is 6200 nM. Besides, the Ki on Cannabinoid receptor 2 is 10.8 nM. Also, the result in the assay on THP-1 [4] and in the assay on THP-1 [5] was Active. In addition, on Cannabinoid receptor 1, a half-maximal response (EC50) required 106 nM.

As for `O=C(NC12CC3CC(CC(C3)C1)C2)c1ccccc1OCc1ccccc1`, the outcome in the assay on THP-1 [1], with THP-1 [6], in the assay on THP-1 [7] and in the assay with THP-1 [3] was inactive. Besides, in assay [2], the IC50 amounted to 4000 nM. On Cannabinoid receptor 2, the Ki came to 14.8 nM. In addition, the outcome with THP-1 [4] and in the assay with THP-1 [5] was Active. The compound also returned an EC50 at Cannabinoid receptor 1 of 489 nM.

Turning to `O=C(NC12CC3CC(CC(C3)C1)C2)c1ccccc1OCC1CCCCC1`, the outcome in the assay on THP-1 [8], in the assay with THP-1 [1] and in the assay on THP-1 [3] was inactive. Besides, the IC50 in assay [2] stood at 3400 nM. Moreover, the Ki on Cannabinoid receptor 2 came to 20.1 nM. For the same compound, the result in the assay on THP-1 [4] and in the assay with THP-1 [5] was Active. Moreover, the response on Cannabinoid receptor 1 was half-maximal at 253 nM (EC50).
